Calls of active or inactive are those of the source. The rule behind the calls is not given here.
Tests used:
Format in all cases: functional, cell-based
[1] = tested on: A2780; test: Cytotoxicity against human A2780 cells assessed as cell survival after 96 hrs by sulforhodamine B assay; conditions: A2780, 96 h
Method in brief: (§1)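 Cells in exponential growth were seeded at densities that avoided confluence and, after 24 h, exposed to serial compound dilutions (0-30 μM, DMSO ≤0.5% final) for 96 h. Cells were then fixed with 10% TCA at 4 °C, washed with water, and stained with 0.4% SRB for about 20 min. Excess dye was removed with 1% acetic acid, bound dye was taken up in 10 mM Tris base, and absorbance was read at 570 nm.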

[2] = tested on: A549; test: Cytotoxicity against human A549 cells assessed as cell survival after 96 hrs by sulforhodamine B assay; conditions: A549, 96 h; method in brief: as §1
[3] = tested on: A2780; test: Induction of apoptosis in human A2780 cells at EC90 after 48 hrs by acridine orange/propidium iodide staining-based fluorescence microscopic analysis
Method in brief: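 The supernatant cells were pelleted, washed in PBS, resuspended in PBS, mixed with acridine orange/propidium iodide, and examined under a fluorescence microscope, with green-fluorescent cells scored as undergoing controlled death and orange cells as necrotic.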

[4] = Cytotoxicity against human 518A2 cells assessed as cell survival after 96 hrs by sulforhodamine B assay; conditions: 518A2, 96 h; method in brief: as §1
[5] = tested on: HT-29; test: Cytotoxicity against human HT-29 cells assessed as cell survival after 96 hrs by sulforhodamine B assay; conditions: HT-29, 96 h; method in brief: as §1
[6] = tested on: 8505C; test: Cytotoxicity against human 8505C cells assessed as cell survival after 96 hrs by sulforhodamine B assay; method in brief: as §1
[7] = tested on: MCF7; test: Cytotoxicity against human MCF7 cells assessed as cell survival after 96 hrs by sulforhodamine B assay; conditions: MCF7, 96 h; method in brief: as §1

For `CC1(C)CC[C@]2(C(=O)NCCN3CCCC3)CC[C@]3(C)C(=CC[C@@H]4[C@@]5(C)CC[C@H](O)[C@@](C)(CO)[C@@H]5CC[C@]43C)[C@@H]2C1`, the EC50 [1] was 1100 nM, the EC50 [2] was 1900 nM and the Activity [3] was “Active”. For the same molecule, the EC50 [4] was 2000 nM, the EC50 [5] was 1200 nM and the EC50 [6] was 1800 nM. It also gave an EC50 [7] of 3700 nM.

— ChEMBL document CHEMBL3632609, “Hederagenin as a triterpene template for the development of new antitumor compounds” (Eur J Med Chem, 2015)
